Published values gathered from unrelated publications.
pIC50: −log10 of the molar value.
Effect on: cell growth or viability

| Structure (SMILES) | cell line | technique | time | pIC50 |
| --- | --- | --- | --- | --- |
| CC(C)Oc1ccc(S(=O)(=O)c2ccc(Oc3cc(OCC(N)=O)c(C(=O)C(Cl)Cl)cc3[N+](=O)[O-])cc2)cc1 | NCI-H1650 | MTT | 72 h | 6.34 |
| CCCOc1nc(-c2cccc(O)c2)cc(-c2cc3ccccc3nc2N2CCOCC2)c1C#N | Caco-2 | MTT | 72 h | 6.89 |
| COc1nc(NCc2cn(-c3ccc(C(=O)Nc4ccc(Cl)cc4)cc3)nn2)nc(OC)n1 | Caco-2 | MTT | 72 h | 6.27 |
| N[C@H]1CC[C@H](N[C@@H]2C[C@H]2c2ccccc2)CC1 | TC-32 | resazurin | – | 3.75 |
| COc1nc(NCc2cn(-c3ccc(C(N)=O)cc3)nn2)nc(OC)n1 | Caco-2 | MTT | 72 h | 6.01 |
| CCCOc1nc(-c2cccc(O)c2)cc(-c2cc3cc(Cl)ccc3nc2N2CCOCC2)c1C#N | Caco-2 | MTT | 72 h | 6.45 |
| CCNCCCn1c2c(c3cc(OC)c(OC)cc3c1=O)C(=O)c1cc3c(nc1-2)OCO3 | TC-32 | MTS | 72 h | 7.28 |
| CCOc1nc(-c2cccc(O)c2)cc(-c2cc3cc(Cl)ccc3nc2N2CCOCC2)c1C#N | Caco-2 | MTT | 72 h | 6.93 |
| C=CC(=O)N1CCN(c2nc(=O)n(-c3c(C)ccnc3C(C)C)c3nc(-c4c(O)cccc4F)c(F)cc23)[C@@H](C)C1 | UMUC3 | ATP luminescence | – | 7.31 |
| CC1(C)CCC(CN2CCN(c3ccc(C(=O)NS(=O)(=O)c4ccc(NCC5CCOCC5)c([N+](=O)[O-])c4)c(Oc4cnc5[nH]ccc5c4)c3)CC2)=C(c2ccc(Cl)cc2)C1 | SU-DHL-4 | ATP luminescence | 48 h | 7.60 |
| COc1nc(NCc2cn(-c3ccc(C(=O)Nc4ccc(F)cc4)cc3)nn2)nc(OC)n1 | Caco-2 | MTT | 72 h | 5.99 |
| COc1cc2c3c(n(CCCNC(C)C)c(=O)c2cc1OC)-c1nc2c(cc1C3=O)OCO2 | TC-32 | MTS | 72 h | 7.26 |
| COc1nc(NCc2cn(-c3ccc(C(=O)Nc4ccc(C(F)(F)F)cc4)cc3)nn2)nc(OC)n1 | Caco-2 | MTT | 72 h | 6.77 |
| C=C(F)C(=O)N1CCN(c2nc(OC[C@@H]3CCCN3C)nc3c2CCN(c2cccc4cccc(Cl)c24)C3)C[C@@H]1CC#N | UMUC3 | ATP luminescence | – | 6.53 |
| COc1nc(NCc2cn(-c3ccc(NC(=O)c4ccccc4)cc3)nn2)nc(OC)n1 | Caco-2 | MTT | 72 h | 6.12 |
| Nc1n[nH]c2nc(-c3cccc(O)c3)cc(-c3cc4ccccc4nc3N3CCOCC3)c12 | Caco-2 | MTT | 72 h | 6.20 |
